The values below come from ChEMBL document CHEMBL1949586, “Conicasterol E, a small heterodimer partner sparing farnesoid X receptor modulator endowed with a pregnane X receptor agonistic activity, from the marine sponge Theonella swinhoei” (J Med Chem, 2012).

Assay type in all cases: functional, cell-based
Data set [1] addresses T1, Nuclear receptor subfamily 1 group I member 2 (Homo sapiens, UniProt O75469).
T1 sequence (O75469 whole entry): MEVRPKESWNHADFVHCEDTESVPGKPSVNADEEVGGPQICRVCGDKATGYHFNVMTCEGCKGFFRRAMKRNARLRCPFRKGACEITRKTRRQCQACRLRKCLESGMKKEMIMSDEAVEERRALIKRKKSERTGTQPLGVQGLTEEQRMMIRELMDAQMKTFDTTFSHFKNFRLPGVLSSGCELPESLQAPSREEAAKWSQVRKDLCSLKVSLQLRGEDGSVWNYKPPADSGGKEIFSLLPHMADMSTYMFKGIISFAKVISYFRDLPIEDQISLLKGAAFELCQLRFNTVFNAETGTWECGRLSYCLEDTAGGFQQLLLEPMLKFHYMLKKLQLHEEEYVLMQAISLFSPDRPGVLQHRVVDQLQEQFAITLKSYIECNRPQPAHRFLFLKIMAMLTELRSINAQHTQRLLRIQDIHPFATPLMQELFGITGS
Description: Agonist activity at PXR expressed in human HepG2 cells assessed as transactivation […] by luciferase reporter gene assay. (In general: Reporter assays use an easily measured gene product as a stand-in for the process of interest.)

Data set [2] concerns the target T2, Bile acid receptor (Homo sapiens) (UniProt Q96RI1).
T2 sequence (whole entry): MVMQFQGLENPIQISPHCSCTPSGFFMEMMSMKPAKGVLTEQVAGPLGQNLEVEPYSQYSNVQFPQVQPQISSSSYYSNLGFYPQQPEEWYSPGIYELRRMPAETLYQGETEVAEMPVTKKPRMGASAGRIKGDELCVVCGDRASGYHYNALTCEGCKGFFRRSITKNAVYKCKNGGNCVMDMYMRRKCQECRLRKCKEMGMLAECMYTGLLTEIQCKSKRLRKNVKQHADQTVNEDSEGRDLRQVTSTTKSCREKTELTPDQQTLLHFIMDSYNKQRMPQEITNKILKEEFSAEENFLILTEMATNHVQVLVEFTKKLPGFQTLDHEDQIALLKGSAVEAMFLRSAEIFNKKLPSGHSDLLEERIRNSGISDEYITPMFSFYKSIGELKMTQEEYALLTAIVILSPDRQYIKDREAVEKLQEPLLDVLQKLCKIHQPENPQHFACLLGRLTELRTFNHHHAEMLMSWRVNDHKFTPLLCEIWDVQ
Description: Agonist activity at FXR expressed in human HepG2 cells at 50 uM after 48 hrs by luciferase reporter gene based transactivation assay. In a few lines: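 HepG2 cells (5 × 10⁵/well) were transfected using Fugene HD with pSG5-FXR, pSG5-RXR, pCMV-β-gal and the p(hsp27)-TK-LUC reporter (IR1 element). Cells were stimulated 48 h post-transfection for 18 h. Luciferase from lysates was normalised to β-galactosidase activity. Four experiments were run.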

For data set [3], the target named is T2, Bile acid receptor (Homo sapiens). Description: Antagonist activity at FXR expressed in human HepG2 cells assessed as inhibition of CDCA-mediated transactivation at 10 uM after 48 hrs by luciferase reporter gene assay. In a few lines:
(§1)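 Antagonism was tested in the FXR transactivation system: HepG2 cells transfected with FXR, RXR, β-gal and the hsp27 IR1-luciferase reporter. Cells were stimulated 48 h after transfection for 18 h with 10 μM CDCA plus test agent. Luciferase was normalised to β-gal. Four experiments were run.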

Data set [4] shares this target. Description: Antagonist activity at FXR expressed in human HepG2 cells assessed as inhibition of CDCA-mediated transactivation at 50 uM after 48 hrs by luciferase reporter gene assay. In a few lines: as §1
Data set [5] shares this target. Description: Agonist activity at FXR expressed in human HepG2 cells assessed as increase in OSTalpha mRNA level at 10 uM by RT-PCR analysis. The essentials:
(§2)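 HepG2 cells exposed to 10 μM test agent, alone or with 10 μM CDCA. mRNA was measured by SYBR Green real-time PCR with 50 ng template and 0.2 μM of each primer. Cycling was 95 °C 2 min, then 40 cycles of 95/55/72 °C. Reactions ran in triplicate. CT was normalised to GAPDH, and ΔΔCT was taken against untreated cells. Four experiments were run.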

Data set [6] shares this target. Description: Agonist activity at FXR expressed in human HepG2 cells assessed as increase in BSEP mRNA level at 10 uM by RT-PCR analysis. In a few lines: as §2
Data set [7] has the same target. Description: Agonist activity at FXR expressed in human HepG2 cells assessed as effect on SHP mRNA level at 10 uM by RT-PCR analysis. In a few lines:
as §2

For data set [8] the target is unchanged. Description: Agonist activity at FXR expressed in human HepG2 cells assessed as increase in CYP7A1 mRNA level at 10 uM by RT-PCR analysis relative to control. The essentials:
as §2

Data set [9] has as its target T1, Nuclear receptor subfamily 1 group I member 2. Description: Antagonist activity at PXR expressed in human HepG2 cells assessed as inhibition of rifaximin-induced CYP3A4 mRNA expression at 50 uM by RT-PCR analysis. As to conditions: hepg2, 50 µM.
In data set [10] the target is T2, Bile acid receptor (Homo sapiens). Description: Antagonist activity at FXR expressed in human HepG2 cells assessed as inhibition of 6-ECDCA-mediated transactivation at 10 uM after 48 hrs by luciferase reporter gene assay. In a few lines: (§3)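 The FXR/RXR/hsp27-luciferase HepG2 transfection system was used, with test agent co-administered alongside 6-ECDCA. Stimulation was 18 h, starting 48 h after transfection. Luciferase was normalised to β-galactosidase.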

The target is the same in data set [11]. Description: Antagonist activity at FXR expressed in human HepG2 cells assessed as inhibition of 6-ECDCA-mediated transactivation at 50 uM after 48 hrs by luciferase reporter gene assay. The essentials:
as §3

The structures appear in SMILES notation. The source made the active and inactive calls. The calls are words filed in the database; no cut-off is given here.

With `CO[C@H]1/C=C/O[C@@]2(C)Oc3c(C)c(O)c4c(O)c(c5c(nc6cc(C)ccn65)c4c3C2=O)NC(=O)/C(C)=C\C=C\[C@H](C)[C@H](O)[C@@H](C)[C@@H](O)[C@@H](C)[C@H](OC(C)=O)[C@@H]1C` [RIFAXIMIN], the outcome in data set [1] was Active.
Turning to `C=C1[C@@H](O)CC[C@@]2(C)[C@H]1C[C@@H](O)C1=C3[C@H](O)C[C@H]([C@H](C)CC[C@@H](C)C(C)C)[C@@]3(C)CC[C@@H]12` [CONICASTEROL E], the outcome in [2], in [5] and in data set [6] was Active. Further, the inhibition result in data set [3], in data set [4], in [10] and in [11] was “inactive” throughout. The outcome in data set [1] was Active. In data set [7], the result was inactive. Moreover, the fold change (FC) in data set [8] came out at 2. In addition, the “inhibition (INH)” value in data set [9] is listed as “Not Active”.
